From ChEMBL document CHEMBL3124791 (J Med Chem, 2014)
pIC50: −log10 of the molar value. ≈ marks a conversion by molar mass, not a printed value. Calls of active or inactive are those of the source. No cut-off for these calls is given here.

How the values were obtained:
KB = assay: Cytotoxicity against human KB cells by SRB assay; format: functional
Procedure, shortened: (§1)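 Sulforhodamine B growth assay across A-549, KB, P-gp-expressing KBvin and DU145 lines. […] Mean ± SD, at least triplicate.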

A549 [1] = assay: Cytotoxicity against human A549 cells by SRB assay; format: functional; procedure, shortened: as §1
DU-145 = assay: Cytotoxicity against human DU145 cells by SRB assay; format: functional; procedure, shortened: as §1
[2] = Cytotoxicity against human KBVIN cells by SRB assay; format: functional; procedure, shortened: as §1
[3] = Aqueous solubility of the compound in phosphate buffer at pH 7.4 after 4 hrs by HPLC-UV method; format: physicochemical; conditions: pH 7.4, 4 h
Tubulin (Homo sapiens) [4] = biological target: T1, Tubulin (Homo sapiens) (UniProt P68371+Q9H4B7+P0DPH7+P68366+Q13509+Q71U36+P04350+Q3ZCM7+P07437+P68363+Q9BQE3+Q6PEY2+Q13885+Q9BVA1+Q9BUF5); assay: Displacement of [3H]colchine from tubulin (unknown origin) at 5 uM after 10 mins; format: protein-complex assay
Liver microsome = assay: Half life in human liver microsomes at 1 uM by LC-MS analysis; format: ADME
Tubulin (Homo sapiens) [5] = biological target: T1, Tubulin (Homo sapiens); assay: Displacement of [3H]colchine from tubulin (unknown origin) at 1 uM after 10 mins; format: protein-complex assay
Tubulin = assay: Inhibition of tubulin (unknown origin) polymerization incubated for 15 mins prior to GTP addition measured after 20 mins by turbidimetry; format: protein-complex assay, Homo sapiens
Tubulin (Homo sapiens) [6] = biological target: T1, Tubulin (Homo sapiens); assay: Inhibition of tubulin polymerization in human A549 cells assessed as disappearance of microtubule network at 100 nM after 24 hrs by Hoechst 33342 staining-based immunocytochemistry relative to control; format: cell-based
Mus musculus [7] = assay: Toxicity in athymic Balb/c nu/nu mouse xenografted with human MCF7 cells assessed as change in body weight at 4 mg/kg, iv administered as Q3D X 6 regimen (reference value: 0.10%); format: organism-based; set-up: dose 4 mg/kg, route intravenous; conditions: in vivo
Procedure, shortened: (§2)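 At 100–300 mm3 tumors, mice sorted into treated and control groups (n = 7). Dosing 4 mg/kg i.v. every 3 days; vehicle 5% PEG400/PBS. Stopped when control tumors reached about 1500 mm3; tumors excised and weighed. Inhibitory rate = [1 − mean treated/control tumor weight] × 100; body weight and deaths recorded.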

MCF7 = assay: Antitumor activity against human MCF7 cells xenografted in athymic Balb/c nu/nu mouse assessed as tumor growth inhibition at 4 mg/kg, iv administered as Q3D X 6 regimen; format: functional; procedure, shortened: as §2
Canis lupus familiaris [8] = species on record: Canis lupus familiaris; conditions: 10 uM
A549 [9] = assay: Cell cycle arrest in human A549 cells assessed as accumulation at G2/M phase at 3 nM after 24 hrs by propidium iodide staining-based FACS analysis; format: functional
Procedure, shortened: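 A549 cells treated 24 h (0.1% DMSO control), washed in PBS, fixed in 70% ice-cold ethanol at 4 °C for 24 h. RNase (0.05 mg/mL, 37 °C, 30 min), then propidium iodide 0.05 mg/mL for 30 min at rt in the dark. Cell-cycle distribution read by flow cytometry.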

Mus musculus [10] = assay: Toxicity in athymic Balb/c nu/nu mouse xenografted with human MCF7 cells assessed as death at 4 mg/kg, iv administered as Q3D X 6 regimen; format: organism-based; set-up: dose 4 mg/kg, route intravenous; conditions: in vivo; procedure, shortened: as §2
A549 [11] = assay: Cell cycle arrest in human A549 cells assessed as accumulation at G2/M phase after 24 hrs by propidium iodide staining-based FACS analysis; format: functional
Canis lupus familiaris [12] = species on record: Canis lupus familiaris; assay: Competitive inhibition of dog brain tubulin using BODIPY FL-vinblastine as substrate at 30 to 100 uM incubated for 30 mins prior to substrate addition measured after 30 mins by fluorescence assay
Procedure, shortened: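 Tubulin 4 μM from fresh dog brain in 25 mM PIPES pH 6.8, 1 mM EGTA, 3 mM MgCl2, preincubated with compound (10, 30, 100 μM) 30 min at 37 °C. BODIPY FL-vinblastine 2 μM then added for another 30 min. Fluorescence (ex 470/em 515 nm) decrease converted to % inhibition. Mean ± SD of at least three independent experiments.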

Canis lupus familiaris [13] = species on record: Canis lupus familiaris; assay: (§3) Competitive inhibition of dog brain tubulin using colchicine as substrate incubated for 45 mins prior to substrate addition measured after 45 mins by fluorescence assay
Procedure, shortened: (§4)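 Dog brain tubulin 4 μM in 25 mM PIPES pH 6.8, 1 mM EGTA, 3 mM MgCl2, preincubated with compound (0.1–10 μM) 45 min at 37 °C. […] Mean ± SD, at least three replicates.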

[14] = as §3; set-up: species or system Canis lupus familiaris; procedure, shortened: as §4
Tubulin (Homo sapiens) [15] = biological target: T1, Tubulin (Homo sapiens); assay: Inhibition of tubulin polymerization in human A549 cells assessed as disappearance of microtubule network at 3 nM after 24 hrs by Hoechst 33342 staining-based immunocytochemistry relative to control; format: cell-based
Procedure, shortened: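 A549 cells exposed to compound 24 h (0.1% DMSO control), fixed in 4% paraformaldehyde, permeabilized with 0.1% Triton X-100, blocked with 5% BSA. Stained with anti-α-tubulin (1:2000, 2 h) and a fluorescent anti-mouse secondary (1 h), nuclei with Hoechst 33342. Imaged at 20× for microtubule network loss.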

A549 [16] = assay: Cell cycle arrest in human A549 cells assessed as accumulation at G2/M phase at 300 nM after 24 hrs by propidium iodide staining-based FACS analysis; format: functional

Structure (SMILES)	GI50 (KB) [µM]	GI50 (A549 [1]) [µM]	GI50 (DU-145) [µM]	GI50 [2] [µM]	further results
COc1ccc2c(c1)C(=O)CCN2c1nc(Cl)nc2ccccc12	0.028	0.027	0.031	0.033	
COc1ccc2c(c1)CCCCN2c1nc(C)nc2ccccc12	0.019	0.021	0.018	0.02	solubility [3]: 2.94 µg/mL (≈ 9.2 µM); inhibition (Tubulin (Homo sapiens) [4]): 89%; t1/2 (Liver microsome): 24.85 min; inhibition (Tubulin (Homo sapiens) [5]): 46%; pIC50 (Tubulin): 6.06
Cc1ccc2c(c1)CCCN2c1nc(Cl)nc2ccccc12	0.048	0.043	0.057	0.046	
COc1ccc2c(c1)CCCN(c1nc(C)nc3ccccc13)C2	19.6	16.7	14.6	14.8	
CC(=O)O[C@H]1C(=O)[C@@]2(C)[C@H]([C@H](OC(=O)c3ccccc3)[C@]3(O)C[C@H](OC(=O)[C@H](O)[C@@H](NC(=O)c4ccccc4)c4ccccc4)C(C)=C1C3(C)C)[C@]1(OC(C)=O)CO[C@@H]1C[C@@H]2O [PACLITAXEL]	0.0064	0.0076	0.006	1.21	inhibition (Tubulin (Homo sapiens) [6]): inactive
COc1ccc2c(c1)C(O)CCN2c1nc(C)nc2ccccc12 (centres undefined)	0.018	0.019		0.017	solubility [3]: 8.72 µg/mL (≈ 27.1 µM); inhibition (Tubulin (Homo sapiens) [4]): 94%; t1/2 (Liver microsome): 42.44 min; inhibition (Tubulin (Homo sapiens) [5]): 75%; pIC50 (Tubulin): 6.01
Cc1nc(N2CCCc3cc(Br)ccc32)c2ccccc2n1	0.178	0.211	0.198	0.169	
COc1ccc2c(c1)CCCN2c1nc(C)nc2ccccc12					Activity (Mus musculus [7]): -15.7%; inhibition in vivo at 4 mg/kg (MCF7): 47.3%
CC[C@]1(O)C[C@H]2CN(CCc3c([nH]c4ccccc34)[C@@](C(=O)OC)(c3cc4c(cc3OC)N(C=O)[C@H]3[C@@](O)(C(=O)OC)[C@H](OC(C)=O)[C@]5(CC)C=CCN6CC[C@]43[C@@H]65)C2)C1					inhibition (Canis lupus familiaris [8]): 50%
COc1ccc2c(c1)CCN2c1nc(Cl)nc2ccccc12	0.227	0.233	0.165	0.197	
COc1ccc2c(c1)OCCN2c1nc(Cl)nc2ccccc12	0.153	0.199	0.169	0.195	
COc1ccc2c(c1)NC(=O)CN2c1nc(C)nc2ccccc12	0.0023	0.0032	0.0019	0.0022	Activity (A549 [9]): Active; Activity (Mus musculus [10]): Toxic; inhibition (Tubulin (Homo sapiens) [4]): 99%; Activity (A549 [11]): Dose-dependent effect; t1/2 (Liver microsome): 54.81 min; inhibition (Canis lupus familiaris [12]): inactive; inhibition (Tubulin (Homo sapiens) [5]): 93%; inhibition (Canis lupus familiaris [13]): Dose-dependent effect; pIC50 [14]: 6.26; inhibition (Tubulin (Homo sapiens) [15]): Active
COc1ccc2c(c1)CCCN(c1nc(Cl)nc3ccccc13)C2	11.3	7.57	6.81	5.45	
COc1ccc2c(c1)C(=O)CCN2c1nc(C)nc2ccccc12	0.019	0.024	0.021	0.021	solubility [3]: 1.21 µg/mL (≈ 3.79 µM); inhibition (Tubulin (Homo sapiens) [4]): 87%; t1/2 (Liver microsome): 20.89 min; inhibition (Tubulin (Homo sapiens) [5]): 56%; pIC50 (Tubulin): 6.03
COc1ccc2c(c1)OCCN2c1nc(C)nc2ccccc12	0.211	0.189	0.198	0.169	
COc1cc2c(c(OC)c1OC)-c1ccc(OC)c(=O)cc1[C@@H](NC(C)=O)CC2					Activity (A549 [11]): Dose-dependent effect; Activity (A549 [16]): Active
COc1ccc2c(c1)N(C)C(=O)CN2c1nc(C)nc2ccccc12	0.017	0.019	0.022	0.025	solubility [3]: 4.2 µg/mL (≈ 12.6 µM); Activity (Mus musculus [7]): 2.28%; Activity (Mus musculus [10]): Non-toxic; inhibition in vivo at 4 mg/kg (MCF7): 51%; inhibition (Tubulin (Homo sapiens) [4]): 96%; t1/2 (Liver microsome): 22 min; inhibition (Tubulin (Homo sapiens) [5]): 82%; pIC50 (Tubulin): 5.89
Cc1ccc2c(c1)CCCN2c1nc(C)nc2ccccc12	0.204	0.211	0.187	0.176	
COc1ccc2c(c1)CCCN2c1nc(Cl)nc2ccccc12					Activity (Mus musculus [7]): -7.9%; Activity (Mus musculus [10]): Non-toxic; inhibition in vivo at 4 mg/kg (MCF7): 22.9%
COc1ccc2c(c1)CCCCN2c1nc(Cl)nc2ccccc12	0.227	0.191	0.165	0.197	
COc1ccc2c(c1)CCN2c1nc(C)nc2ccccc12	0.32	0.268	0.243	0.216	
